# This is a sample that favours compounds with a hit; in the whole collection about 2.9% have one here.
# FGF22 binding = binders of human FGF22 protein, primary screen, FGF22 synaptogenesis inhibitor project, biophysical, thermal shift, single point | Fibroblast growth factor 22 (Homo sapiens), Q9HCT0 | recombinant FGF22 thermal shift, SYPRO orange fluorescence; percent of sucrose octasulfate shift, DMSO zero | activity (Tm shift, normalised), % at 9.99 µM | 340,000 compounds, 1.5% hits | AID 651658, 2012;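 active means mean Tm shift, scaled 0 neutral to 100 positive control, at about 1.3% or above, every replicate too, limit read from the data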
# Target sequence (Q9HCT0 whole entry, looked up): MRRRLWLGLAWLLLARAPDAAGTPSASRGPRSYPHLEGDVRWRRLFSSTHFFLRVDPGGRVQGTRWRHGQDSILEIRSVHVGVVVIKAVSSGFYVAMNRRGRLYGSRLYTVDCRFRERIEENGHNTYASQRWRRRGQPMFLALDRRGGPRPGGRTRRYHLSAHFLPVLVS
# Vif inh = HIV Vif self-association inhibitors, primary screen, imaging, HEK293T, single point; 340,000 compounds, 0.35% hits; inhibition, % at 7.49 µM; HEK293T cells, Vif self-association by quenched fluorescence, 24 h; in the data active means inhibition above about 50%, passing the limit was not always enough
# PglD DTNB = C. jejuni PglD acetyltransferase inhibitors, primary screen, biochemical, DTNB colorimetric, single point; inhibition, % at 12.5 µM; 360,000 compounds, 0.098% hits; AID 602405, 2012; purified PglD enzyme, DTNB colorimetric CoA detection; in the data active means inhibition above about 16%, passing the limit was not always enough
# Ecoli rRNA inh = reduced GFP signal of wild-type E. coli, primary screen, bacterial rRNA inhibitor project, GFP/RFP fluorescence, OD600, single point; E. coli WT GFP vs humanized-ribosome RFP mutants, 24 h; stronger effect = lower value; DMSO median 0, no signal -100; GFP signal change (wild-type ribosome), % (concentration not given with the values); 350,000 compounds, 1.6% hits; AID 720706, 2013;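 active means significant combined selectivity score with lowered wild-type GFP, culture density cut under 30%, mutant RFP and density less affected; inactive means any of these conditions unmet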
# Cneo AK release = Cryptococcus neoformans cell lysis inducers, primary screen, AK release luminescence, single concentration; C. neoformans lysis, adenylate kinase release luminescence, 4 h; normalised: neutral wells 0, clomiphene wells 100; lysis activity, % at 15 µM; 360,000 compounds, 0.2% hits; AID 651654, 2012;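 active means mean lysis activity across replicates of at least 80%, whatever share of replicates individually reach that level; inactive means mean lysis activity below 80%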
#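 Assay system: log-phase C. neoformans yeast / Quantity: yeast cell density of 5 × 10^6 cells/mL / Medium: fresh YPD growth medium / Compound: single dose / Timing: static 4 h at 37 °C with compound, 1 h detection / Measured by: adenylate kinase release luminescence / Read-out: lysis from increased AK signal / Benchmarks: Clomiphene as positive lysis control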
# PGC1a acetyl inh = inhibitors of PGC1a acetylation signal, primary screen, cell-based, U2OS, AlphaScreen, inhibitor mode; AlphaScreen anti-acetyl-lysine; with virally co-expressed GCN5 acetyltransferase; inhibition, % at 15.6 µM; 350,000 compounds, 0.17% hits; AID 651687, 2012;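 active means every replicate shows inhibition of at least 40%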;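 further: 0% = neutral control wells and 100% = positive control wells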
# Numbers without * were called inactive; ? = inconclusive; / = not tested or not shown.
SMILES,FGF22 binding,Vif inh,PglD DTNB,Ecoli rRNA inh,Cneo AK release,PGC1a acetyl inh
COC(=O)c1c(NC(=O)CCC(=O)O)sc2c1CCCCC2,0,-3,/,-6,/,/
COc1ccc2c3c([nH]c2c1)[C@H](CO)N(Cc1ccccc1OC)CC31CN(S(C)(=O)=O)C1,/,/,/,0,/,-3
Cc1ccc(Oc2ccc(S(=O)(=O)N3CCOCC3)cc2C(N)=O)cc1C,0,/,0,-23*,9,/
C[C@@H]1CN([C@@H](C)CO)C(=O)CCCn2nncc2CO[C@H]1CN(C)C(=O)NC1CCCC1,/,/,/,2,/,/
CC(C)CC#Cc1ccc2c(c1)O[C@@H](CN(C)C(=O)c1ccccn1)[C@@H](C)CN([C@@H](C)CO)S2(=O)=O,0,/,-1,4,-3,-15
Cc1noc(C)c1S(=O)(=O)Nc1ccc2c(c1)C(=O)N([C@H](C)CO)C[C@@H](C)[C@@H](CN(C)Cc1ccc(C(=O)Nc3ccccc3N)cc1)O2,0,/,2,-1,0,6
Cc1noc(C)c1S(=O)(=O)N(C)C[C@@H]1OCCCC[C@@H](C)Oc2ccc(NC(=O)Cc3ccccc3)cc2C(=O)N([C@@H](C)CO)C[C@H]1C,0,/,-1,1,2,0
CCN(C)c1cc2c(c3c1ccn3C)C1CCC2C1 (configuration not stated),1,/,0,/,6,-1
NNc1nc2c(-c3ccc(Cl)cc3)nnn2c2ccccc12,0,-5,0,-22,-1,3
C[C@H]1CN([C@@H](C)CO)C(=O)Cc2cc(NC(=O)Nc3ccccc3)ccc2O[C@H]1CN(C)C(=O)Nc1ccc2c(c1)OCO2,0,/,0,2,102*,-16
Cc1ccc(NC(=O)COC(=O)C2CC3C=CC2C3)cc1S(=O)(=O)N1CCCCC1 (configuration not stated),0,-3,-1,-26*,1,-10
O=S(=O)(NCc1c(Cl)cccc1Oc1ccccc1)c1ccc(F)cc1,0,6,/,-39*,/,/
C[C@H]1CN([C@@H](C)CO)C(=O)c2cccc(NS(C)(=O)=O)c2O[C@H]1CN(C)C(=O)NC1CCCCC1,0,/,0,2,-2,4
O=C(O)c1ccccc1OC(=O)C12CC3CC(CC(C3)C1)C2,43*,?,/,3,/,-1
O=C(C[C@H]1CC[C@H](NC(=O)Cc2ccccn2)[C@H](CO)O1)NCCc1ccccc1,0,/,-2,2,4,0
O=C(COC(=O)c1ccccc1)NCCC1=CCCCC1,0,-1,/,-28*,/,/
O=S(=O)(O)c1cccc(N=Nc2c(O)ccc3ccccc23)c1,-1,1,-3,-33*,-9,1
C/C(=N\NC(=O)c1ccc(N/N=C(\C)c2ccc(O)cc2)cc1)c1ccc(O)cc1,42,-5,/,-21*,/,-12
COC(=O)c1ccc(CSc2cc(C)c3ccccc3n2)o1,0,-3,/,-22*,/,/
CN1CCN(C(=O)/C(=C\c2cccs2)NC(=O)c2ccccc2)CC1,27*,-2,2,4,-2,35
CCc1cc2c(nc1CC)CCCN2S(=O)(=O)c1ccc(OC)cc1,0,/,/,-43,/,/
COCC(=O)N1CC2(C1)[C@H](c1ccc(-c3ccccc3)cc1)[C@@H](CO)N2C(=O)COC,0,/,/,0,/,8
CCCNC(=O)C[C@H]1CC[C@H]2[C@H](COc3ccc(NC(=O)c4cc(C)on4)cc3C(=O)N2C)O1,0,/,1,-2,2,0
COc1ccc(Cc2nnc(Nc3ccccc3)s2)cc1Br,0,107*,9,-10,0,/
CCCNC(=O)N(C)C[C@@H]1Oc2ncc(-c3ccncc3)cc2C(=O)N([C@H](C)CO)C[C@H]1C,0,/,2,0,-2,-4
SMILES,FGF22 binding,Vif inh,PglD DTNB,Ecoli rRNA inh,Cneo AK release,PGC1a acetyl inh
CCS(=O)(=O)N1CC2(CN(Cc3ccccc3OC)[C@@H](CO)c3c2c2ccc(OC)cc2n3C)C1,/,/,/,-3,/,/
Cc1cc(C)n(/C(=C\N(C)C)C(=O)c2cccc([N+](=O)[O-])c2)n1,0,-15,4,3,0,/
CC(=O)c1ccc(NC(=O)C(C)N(C)CC(=O)Nc2ccc(Cl)cc2)cc1 (configuration not stated),44*,-1,-1,/,1,/
O=C(COc1ccc(Cl)cc1Cl)N/N=C/c1ccc[nH]1,0,-27,-3,-22*,1,-10
Cc1cc(C)c2sc(N(CCN(C)C)C(=O)c3c(F)cccc3F)nc2c1,0,-3,-1,-37*,1,-18
O=C(Nc1cccc(S(=O)(=O)N2CCCCCC2)c1)c1ccc(Cl)nc1,0,-29,-4,-11,-3,12
O=C(c1ccc2c(=O)n(C3CCCC3)c(=S)[nH]c2c1)N1CCCCCC1,0,-16,/,-28*,/,6
Nc1ccc(C(=O)N/N=C/c2cn(Cc3ccc(F)cc3)c3ccccc23)cc1,0,16,4,1,-1,6
O=C1NCCNC(=O)c2ccccc2OCCOc2ccccc21,1,36,/,8,/,/
Cc1cc(C)n(-c2nc(NCCN(C)C)c3c4c(sc3n2)COC(C)(C)C4)n1,0,-1,7,-32*,-3,25
O=C(NCCCN1CCCC1=O)Nc1ccc(Cl)cc1Cl,0,-3,12,0,2,/
CCOC(=O)C1=C(O)/C(=C/c2cn(CC(=O)NCC3CCCO3)c3ccccc23)SC1=Nc1ccc(C)cc1 (configuration not stated),/,94*,6,/,1,1
CCOc1cc(C)cc2oc(=O)cc(-c3ccccc3)c12,0,-3,4,-36*,-1,1
Cc1ccc(S(=O)(=O)Nc2ccc3c(c2)C(=O)N([C@H](C)CO)C[C@@H](C)[C@@H](CN(C)C(=O)C2CCCCC2)OCCCC[C@@H](C)O3)cc1,/,/,-1,-6,2,-7
COc1cc(/C=C2\SC(=S)N(CC(=O)O)C2=O)ccc1OS(=O)(=O)c1ccc(C)cc1,/,8,-7,-18*,-1,/
CNC[C@@H]1Oc2c(NS(=O)(=O)c3ccc(Cl)cc3)cccc2C(=O)N([C@H](C)CO)C[C@H]1C,0,/,-2,1,87*,0

# Compound activity: PubChem BioAssay, Broad Institute
